# Results taken from ChEMBL document CHEMBL4052589, “Discovery of Imidazo[1,2-a]pyridine Ethers and Squaramides as Selective and Potent Inhibitors of Mycobacterial Adenosine Triphosphate (ATP) Synthesis” (J Med Chem, 2017).
# Test system: Mycobacterium tuberculosis
# Experiment: Induction of membrane damage in Mycobacterium bovis BCG after 60 mins by DiOC2 probe-based fluorescence assay
# Format: functional
# Conditions: variant bovis BCG, 1 h
# Summary of the method: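 Cell-based assay. Mid-log phase BCG culture was pre-loaded with DiOC2 before compound exposure. Fluorescence was read as the red-shifted emission at 600 nm, which tracks membrane potential. CCCP served as the positive control, and IC50 was derived.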
row,SMILES,IC50 [µM]
1,Cc1ccc2nc(-c3ccc(F)cc3)c(OCCCNc3ccc(F)c(C)c3)n2c1,> 100
2,c1ccc(OCCCOc2c(-c3ccccc3)nc3ccccn23)cc1,> 100
3,O=c1c(NCc2cnccn2)c(-c2ccc(N3CCOCC3)cc2)c1=O,> 100
4,Cc1ccc2nc(-c3ccc(F)cc3)c(OCCCNc3ccc(F)c(C)n3)n2c1,> 100
5,O=c1c(NCc2ccccn2)c(-c2ccc(N3CCOCC3)cc2)c1=O,> 100
6,Cc1ccc2nc(-c3ccccc3)c(OCCCOc3ccccc3)n2c1,> 100
